Tested on: HEK-293T
Assay: Multiplex assay against HEK293T
Assay type: toxicity, cell-based
Settings: human
Summary of the method: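 Values for tubulin, mitochondrial-mass and membrane-permeability phenotypes are per cents of cells with healthy nuclei. These cells were identified by CellPathfinder machine-learning gating of live cells that had been stained at seeding with Hoechst33342, BioTracker Green Microtubule Cytoskeleton Dye, MitoTracker Red and Annexin V Alexa Fluor 680 and imaged on a CQ1 microscope at 37°C and 5% CO2 after compound addition. The gating first set Hoechst high-intensity objects apart from normal cells, then split normal cells into healthy, pyknosed or fragmented nuclei, and pyknosed cells into mitotic or apoptotic.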

[1] = 12 h, 1 µM, compound concentration 1 uM, replicate 1
[2] = 12 h, 1 µM, compound concentration 1 uM, replicate 2
[3] = 12 h, 10 µM, compound concentration 10 uM, replicate 1
[4] = 12 h, 10 µM, compound concentration 10 uM, replicate 2
[5] = 24 h, 1 µM, compound concentration 1 uM, replicate 1
[6] = 24 h, 1 µM, compound concentration 1 uM, replicate 2
[7] = 24 h, 10 µM, compound concentration 10 uM, replicate 1
[8] = 24 h, 10 µM, compound concentration 10 uM, replicate 2
[9] = 48 h, 1 µM, compound concentration 1 uM, replicate 1
[10] = 48 h, 1 µM, compound concentration 1 uM, replicate 2
[11] = 48 h, 10 µM, compound concentration 10 uM, replicate 1
[12] = 48 h, 10 µM, compound concentration 10 uM, replicate 2

## O=C(Nc1cc(-c2ccccc2)nn1-c1ccccc1F)c1ccc([N+](=O)[O-])cc1
[1]
  Population Apoptotic (%): 33%
  Population Fragmented Nuclei (%): 7%
  Population Healthy Nuclei (%): 78%
  Population Hoechst High Intensity Objects (%): 9%
  Population Membrane Permeable-Phenotype (%): 0%
  Population Mitochondria Different-Phenotype (%): 31%
  Population Mitotic Cells (%): 66%
  Population Normal (%): 90%
  Population Pyknosed Nuclei (%): 13%
  Population Tubulin-Different-Phenotype (%): 19%
  Total Cell Count: 402
[2]
  Population Apoptotic (%): 37%
  Population Fragmented Nuclei (%): 6%
  Population Healthy Nuclei (%): 83%
  Population Hoechst High Intensity Objects (%): 6%
  Population Mitochondria Different-Phenotype (%): 48%
  Population Mitotic Cells (%): 62%
  Population Normal (%): 94%
  Population Pyknosed Nuclei (%): 9%
  Total Cell Count: 417
[3]
  Population Apoptotic (%): 37%
  Population Fragmented Nuclei (%): 10%
  Population Healthy Nuclei (%): 71%
  Population Hoechst High Intensity Objects (%): 5%
  Population Membrane Permeable-Phenotype (%): 0%
  Population Mitochondria Different-Phenotype (%): 41%
  Population Mitotic Cells (%): 62%
  Population Normal (%): 94%
  Population Pyknosed Nuclei (%): 17%
  Population Tubulin-Different-Phenotype (%): 40%
  Total Cell Count: 342
[4]
  Population Apoptotic (%): 44%
  Population Fragmented Nuclei (%): 6%
  Population Healthy Nuclei (%): 73%
  Population Hoechst High Intensity Objects (%): 6%
  Population Mitochondria Different-Phenotype (%): 65%
  Population Mitotic Cells (%): 55%
  Population Normal (%): 93%
  Population Pyknosed Nuclei (%): 20%
  Population Tubulin-Different-Phenotype (%): 45%
  Total Cell Count: 367
[5]
  Population Apoptotic (%): 33%
  Population Fragmented Nuclei (%): 8%
  Population Healthy Nuclei (%): 78%
  Population Hoechst High Intensity Objects (%): 4%
  Population Membrane Permeable-Phenotype (%): 0%
  Population Mitochondria Different-Phenotype (%): 21%
  Population Mitotic Cells (%): 66%
  Population Normal (%): 95%
  Population Pyknosed Nuclei (%): 12%
  Population Tubulin-Different-Phenotype (%): 17%
  Total Cell Count: 481
[6]
  Population Apoptotic (%): 35%
  Population Fragmented Nuclei (%): 12%
  Population Membrane Permeable-Phenotype (%): 1%
  Population Mitochondria Different-Phenotype (%): 31%
  Population Mitotic Cells (%): 64%
  Population Pyknosed Nuclei (%): 8%
  Population Tubulin-Different-Phenotype (%): 16%
  Total Cell Count: 530
[7]
  Population Apoptotic (%): 15%
  Population Fragmented Nuclei (%): 9%
  Population Healthy Nuclei (%): 77%
  Population Hoechst High Intensity Objects (%): 2%
  Population Membrane Permeable-Phenotype (%): 0%
  Population Mitochondria Different-Phenotype (%): 35%
  Population Mitotic Cells (%): 84%
  Population Normal (%): 97%
  Population Pyknosed Nuclei (%): 13%
  Population Tubulin-Different-Phenotype (%): 35%
  Total Cell Count: 434
[8]
  Population Apoptotic (%): 22%
  Population Fragmented Nuclei (%): 7%
  Population Healthy Nuclei (%): 83%
  Population Hoechst High Intensity Objects (%): 3%
  Population Mitochondria Different-Phenotype (%): 47%
  Population Mitotic Cells (%): 77%
  Population Normal (%): 96%
  Population Pyknosed Nuclei (%): 8%
  Population Tubulin-Different-Phenotype (%): 33%
  Total Cell Count: 482
[9]
  Population Apoptotic (%): 17%
  Population Fragmented Nuclei (%): 13%
  Population Healthy Nuclei (%): 79%
  Population Hoechst High Intensity Objects (%): 3%
  Population Membrane Permeable-Phenotype (%): 2%
  Population Mitochondria Different-Phenotype (%): 14%
  Population Mitotic Cells (%): 82%
  Population Normal (%): 96%
  Population Pyknosed Nuclei (%): 7%
  Population Tubulin-Different-Phenotype (%): 9%
  Total Cell Count: 893
[10]
  Population Apoptotic (%): 33%
  Population Fragmented Nuclei (%): 17%
  Population Healthy Nuclei (%): 74%
  Population Hoechst High Intensity Objects (%): 2%
  Population Mitochondria Different-Phenotype (%): 15%
  Population Mitotic Cells (%): 66%
  Population Normal (%): 97%
  Population Tubulin-Different-Phenotype (%): 11%
  Total Cell Count: 799
[11]
  Population Apoptotic (%): 22%
  Population Fragmented Nuclei (%): 12%
  Population Healthy Nuclei (%): 77%
  Population Hoechst High Intensity Objects (%): 2%
  Population Membrane Permeable-Phenotype (%): 2%
  Population Mitochondria Different-Phenotype (%): 19%
  Population Mitotic Cells (%): 77%
  Population Normal (%): 97%
  Population Pyknosed Nuclei (%): 9%
  Population Tubulin-Different-Phenotype (%): 23%
  Total Cell Count: 671
[12]
  Population Apoptotic (%): 20%
  Population Fragmented Nuclei (%): 15%
  Population Hoechst High Intensity Objects (%): 3%
  Population Membrane Permeable-Phenotype (%): 1%
  Population Mitochondria Different-Phenotype (%): 27%
  Population Mitotic Cells (%): 79%
  Population Normal (%): 96%
  Population Pyknosed Nuclei (%): 6%
  Population Tubulin-Different-Phenotype (%): 26%
  Total Cell Count: 666

## COc1ccc2[nH]c(I)c(CCNC(C)=O)c2c1 [IODOMELATONIN]
[1]
  Population Apoptotic (%): 42%
  Population Fragmented Nuclei (%): 4%
  Population Healthy Nuclei (%): 80%
  Population Hoechst High Intensity Objects (%): 5%
  Population Membrane Permeable-Phenotype (%): 1%
  Population Mitochondria Different-Phenotype (%): 43%
  Population Mitotic Cells (%): 57%
  Population Normal (%): 94%
  Population Pyknosed Nuclei (%): 14%
  Population Tubulin-Different-Phenotype (%): 35%
  Total Cell Count: 388
[2]
  Population Apoptotic (%): 59%
  Population Fragmented Nuclei (%): 5%
  Population Healthy Nuclei (%): 84%
  Population Hoechst High Intensity Objects (%): 7%
  Population Membrane Permeable-Phenotype (%): 0%
  Population Mitochondria Different-Phenotype (%): 64%
  Population Mitotic Cells (%): 40%
  Population Normal (%): 92%
  Population Pyknosed Nuclei (%): 10%
  Population Tubulin-Different-Phenotype (%): 32%
  Total Cell Count: 400
[3]
  Population Apoptotic (%): 38%
  Population Fragmented Nuclei (%): 11%
  Population Healthy Nuclei (%): 77%
  Population Hoechst High Intensity Objects (%): 8%
  Population Membrane Permeable-Phenotype (%): 0%
  Population Mitochondria Different-Phenotype (%): 52%
  Population Mitotic Cells (%): 61%
  Population Normal (%): 91%
  Population Pyknosed Nuclei (%): 10%
  Population Tubulin-Different-Phenotype (%): 29%
  Total Cell Count: 445
[4]
  Population Apoptotic (%): 46%
  Population Fragmented Nuclei (%): 8%
  Population Hoechst High Intensity Objects (%): 12%
  Population Mitochondria Different-Phenotype (%): 62%
  Population Mitotic Cells (%): 53%
  Population Normal (%): 87%
  Population Pyknosed Nuclei (%): 14%
  Population Tubulin-Different-Phenotype (%): 25%
  Total Cell Count: 316
[5]
  Population Apoptotic (%): 38%
  Population Fragmented Nuclei (%): 8%
  Population Healthy Nuclei (%): 80%
  Population Hoechst High Intensity Objects (%): 3%
  Population Membrane Permeable-Phenotype (%): 1%
  Population Mitochondria Different-Phenotype (%): 24%
  Population Mitotic Cells (%): 61%
  Population Normal (%): 96%
  Population Pyknosed Nuclei (%): 11%
  Population Tubulin-Different-Phenotype (%): 23%
  Total Cell Count: 511
[6]
  Population Apoptotic (%): 44%
  Population Fragmented Nuclei (%): 9%
  Population Healthy Nuclei (%): 78%
  Population Hoechst High Intensity Objects (%): 8%
  Population Membrane Permeable-Phenotype (%): 0%
  Population Mitochondria Different-Phenotype (%): 37%
  Population Mitotic Cells (%): 55%
  Population Normal (%): 91%
  Population Tubulin-Different-Phenotype (%): 14%
  Total Cell Count: 497
[7]
  Population Apoptotic (%): 32%
  Population Fragmented Nuclei (%): 11%
  Population Healthy Nuclei (%): 77%
  Population Hoechst High Intensity Objects (%): 5%
  Population Membrane Permeable-Phenotype (%): 1%
  Population Mitochondria Different-Phenotype (%): 31%
  Population Mitotic Cells (%): 67%
  Population Normal (%): 94%
  Population Pyknosed Nuclei (%): 10%
  Population Tubulin-Different-Phenotype (%): 25%
  Total Cell Count: 568
[8]
  Population Apoptotic (%): 40%
  Population Fragmented Nuclei (%): 5%
  Population Healthy Nuclei (%): 81%
  Population Hoechst High Intensity Objects (%): 9%
  Population Membrane Permeable-Phenotype (%): 0%
  Population Mitochondria Different-Phenotype (%): 48%
  Population Mitotic Cells (%): 59%
  Population Normal (%): 90%
  Population Pyknosed Nuclei (%): 12%
  Population Tubulin-Different-Phenotype (%): 21%
  Total Cell Count: 360
[9]
  Population Apoptotic (%): 26%
  Population Fragmented Nuclei (%): 12%
  Population Healthy Nuclei (%): 79%
  Population Hoechst High Intensity Objects (%): 4%
  Population Membrane Permeable-Phenotype (%): 1%
  Population Mitochondria Different-Phenotype (%): 19%
  Population Mitotic Cells (%): 73%
  Population Normal (%): 95%
  Population Pyknosed Nuclei (%): 7%
  Population Tubulin-Different-Phenotype (%): 16%
  Total Cell Count: 770
[10]
  Population Apoptotic (%): 31%
  Population Hoechst High Intensity Objects (%): 5%
  Population Mitochondria Different-Phenotype (%): 22%
  Population Mitotic Cells (%): 68%
  Population Normal (%): 94%
  Population Pyknosed Nuclei (%): 8%
  Population Tubulin-Different-Phenotype (%): 14%
  Total Cell Count: 622
[11]
  Population Apoptotic (%): 23%
  Population Fragmented Nuclei (%): 16%
  Population Healthy Nuclei (%): 77%
  Population Hoechst High Intensity Objects (%): 1%
  Population Membrane Permeable-Phenotype (%): 1%
  Population Mitochondria Different-Phenotype (%): 16%
  Population Mitotic Cells (%): 76%
  Population Normal (%): 98%
  Population Pyknosed Nuclei (%): 5%
  Population Tubulin-Different-Phenotype (%): 11%
  Total Cell Count: 860
[12]
  Population Apoptotic (%): 25%
  Population Fragmented Nuclei (%): 15%
  Population Healthy Nuclei (%): 75%
  Population Hoechst High Intensity Objects (%): 2%
  Population Membrane Permeable-Phenotype (%): 0%
  Population Mitochondria Different-Phenotype (%): 24%
  Population Mitotic Cells (%): 74%
  Population Normal (%): 97%
  Population Pyknosed Nuclei (%): 9%
  Population Tubulin-Different-Phenotype (%): 16%
  Total Cell Count: 613

Source: ChEMBL document CHEMBL5058577, “EUbOPEN Chemogenomics Library 2 (Multiplex)” (2022)
